Measured values as given in ChEMBL document CHEMBL3868630, “Synthesis, anti-proliferative activity, SAR study, and preliminary in vivo toxicity study of substituted N,N'-bis(arylmethyl)benzimidazolium salts against a panel of non-small cell lung cancer cell lines” (Bioorg Med Chem, 2017).

Assays:
[1] = Growth inhibition of human NCI-H460 cells after 48 hrs by SRB assay; format: functional; conditions: NCI-H460, 48 h
[2] = Cytotoxicity against human EKVX cells assessed as cell growth at 10 uM after 48 hrs by SRB assay relative to control; format: functional; conditions: read-out: Activity
[3] = Cytotoxicity against human NCI-H460 cells assessed as decrease in cell viability after 72 hrs by MTT assay; format: functional, cell-based; conditions: NCI-H460, 72 h
Outline: (§1)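 Cells kept in RPMI 1640 with 10% FBS at 37 °C, 5% CO2, passaged every 2-3 days; seeded at 5,000-7,000 cells/well and left 24 h. Compounds dissolved in 1% DMSO, diluted in fresh medium to 1, 4, 16 and 32 µM, added in sextuplicate; 72 h exposure. MTT added for 3-4 h, medium removed, DMSO added for 15 min at 37 °C, OD read at 540 nm.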

[4] = Cytotoxicity against human NCI-H460 cells assessed as cell growth at 10 uM after 48 hrs by SRB assay relative to control; format: functional; conditions: NCI-H460, 48 h, read-out: Activity
[5] = Cytotoxicity against human NCI-H226 cells assessed as cell growth at 10 uM after 48 hrs by SRB assay relative to control; format: functional; conditions: NCI-H226, 48 h, read-out: Activity
[6] = Growth inhibition of human A549 cells after 48 hrs by SRB assay; format: functional; conditions: A549, 48 h
[7] = Aqueous solubility of the compound; format: physicochemical
[8] = Cytotoxicity against human A549 cells assessed as cell growth at 10 uM after 48 hrs by SRB assay relative to control; format: functional; conditions: A549, 48 h, read-out: Activity
[9] = Cytotoxicity against human HOP62 cells assessed as cell growth at 10 uM after 48 hrs by SRB assay relative to control; format: functional; conditions: HOP-62, 48 h, read-out: Activity
[10] = Growth inhibition of human NCI-H322M cells after 48 hrs by SRB assay; format: functional; conditions: for CC50: read-out: LC50 (the source's name)
[11] = Growth inhibition of human NCI-H522 cells after 48 hrs by SRB assay; format: functional; conditions: NCI-H522, 48 h; for CC50: read-out: LC50 (the source's name)
[12] = Growth inhibition of human HOP92 cells after 48 hrs by SRB assay; format: functional; conditions: HOP-92, 48 h
[13] = Cytotoxicity against human NCI-H322M cells assessed as cell growth at 10 uM after 48 hrs by SRB assay relative to control; format: functional; conditions: read-out: Activity
[14] = Cytotoxicity against human NCI-H23 cells assessed as cell growth at 10 uM after 48 hrs by SRB assay relative to control; format: functional; conditions: NCI-H23, 48 h, read-out: Activity
[15] = Growth inhibition of human HOP62 cells after 48 hrs by SRB assay; format: functional; conditions: HOP-62, 48 h; for CC50: read-out: LC50 (the source's name)
[16] = Growth inhibition of human NCI-H226 cells after 48 hrs by SRB assay; format: functional; conditions: NCI-H226, 48 h
[17] = Growth inhibition of human NCI-H23 cells after 48 hrs by SRB assay; format: functional; conditions: NCI-H23, 48 h
[18] = Cytotoxicity against human A549 cells assessed as decrease in cell viability after 72 hrs by MTT assay; format: functional, cell-based; conditions: A549, 72 h; outline: as §1
[19] = Cytotoxicity against human HOP92 cells assessed as cell growth at 10 uM after 48 hrs by SRB assay relative to control; format: functional; conditions: HOP-92, 48 h, read-out: Activity
[20] = Cytotoxicity against human HCC827 cells assessed as decrease in cell viability after 72 hrs by MTT assay; format: functional, cell-based; conditions: HCC827, 72 h; outline: as §1
[21] = Growth inhibition of human EKVX cells after 48 hrs by SRB assay; format: functional
[22] = Cytotoxicity against human NCI-H1975 cells assessed as decrease in cell viability after 72 hrs by MTT assay; format: functional, cell-based; conditions: NCI-H1975, 72 h; outline: as §1

solubility [7]	Compound	GI50 [1]	growth at 10 µM [2]	IC50 [3]	growth at 10 µM [4]	growth at 10 µM [5]	GI50 [6]	TGI [6]	growth at 10 µM [8]	growth at 10 µM [9]	GI50 [10]	TGI [10]	GI50 [11]	TGI [11]	GI50 [12]	TGI [12]	growth at 10 µM [13]	IC50 [18]	IC50 [20]	IC50 [22]	also measured
< 500 µg/mL	O=C(O)CCc1n(Cc2ccc3ccccc3c2)c2ccccc2[n+]1Cc1ccc2ccccc2c1.[Cl-]			> 30 µM														> 30 µM	> 30 µM	> 30 µM	
< 500 µg/mL	O=C(O)c1cc2c(cc1C(=O)O)[n+](Cc1ccc3ccccc3c1)cn2Cc1ccc2ccccc2c1.[Cl-]			> 30 µM														> 30 µM	> 30 µM	> 30 µM	
< 500 µg/mL	COC(=O)Cc1n(Cc2ccc3ccccc3c2)c2ccccc2[n+]1Cc1ccc2ccccc2c1.[Br-]			7 µM														8 µM	8 µM	6 µM	
< 500 µg/mL	COc1ccc2c(c1)n(Cc1ccc3ccccc3c1)c[n+]2Cc1ccc2ccccc2c1.[Br-]			4 µM														6 µM	4 µM	2 µM	
< 500 µg/mL	Cl.O=C(O)c1ccc2c(c1)n(Cc1ccc3ccccc3c1)c[n+]2Cc1ccc2ccccc2c1.[Br-]			16 µM														12 µM	> 30 µM	23 µM	

Compound	solubility [7]	GI50 [1]	growth at 10 µM [2]	IC50 [3]	growth at 10 µM [4]	growth at 10 µM [5]	GI50 [6]	TGI [6]	growth at 10 µM [8]	growth at 10 µM [9]	GI50 [10]	TGI [10]	GI50 [11]	TGI [11]	GI50 [12]	TGI [12]	growth at 10 µM [13]	IC50 [18]	IC50 [20]	IC50 [22]	also measured
[Cl-].c1ccc2nc(Cn3c[n+](Cc4ccc5ccccc5n4)c4ccccc43)ccc2c1	2400 µg/mL	2.8 µM	74.7%	4 µM	32.4%	37.1%	11.6 µM	25.9 µM	54%	53.8%	3.68 µM	17.1 µM	1.56 µM	9.72 µM	0.93 µM	4.3 µM	78.1%	10 µM	6 µM	3 µM	LC50 [1]: 41.8 µM; TGI [1]: 12.3 µM; LC50 [6]: 58 µM; CC50 [10]: 43.5 µM; CC50 [11]: 44.7 µM; LC50 [12]: 25 µM; growth at 10 µM [14]: 32%; GI50 [15]: 2.97 µM; TGI [15]: 13.7 µM; CC50 [15]: 41 µM; GI50 [16]: 4.13 µM; LC50 [16]: 78.2 µM; TGI [16]: 20.4 µM; GI50 [17]: 1.47 µM; LC50 [17]: 49.4 µM; TGI [17]: 10.3 µM; growth at 10 µM [19]: -8.16%; GI50 [21]: 5.7 µM; LC50 [21]: 72.1 µM; TGI [21]: 23.7 µM
OCCCc1n(Cc2ccc3ccccc3c2)c2ccccc2[n+]1Cc1ccc2ccccc2c1.[Br-]	< 500 µg/mL	2.43 µM	47.6%	4 µM	18.4%	48.5%	6.97 µM	31.4 µM	68.4%	37.5%	2.15 µM	9.1 µM	1.05 µM	3.95 µM	0.566 µM	3.1 µM	49.9%	10 µM	6 µM	4 µM	LC50 [1]: 80.3 µM; TGI [1]: 9.57 µM; LC50 [6]: > 100 µM; CC50 [10]: 31.7 µM; CC50 [11]: 84.4 µM; LC50 [12]: 69.1 µM; growth at 10 µM [14]: 19%; GI50 [15]: 2.32 µM; TGI [15]: 11.6 µM; CC50 [15]: 82.7 µM; GI50 [16]: 2.23 µM; LC50 [16]: 99.6 µM; TGI [16]: 10.5 µM; GI50 [17]: 1.65 µM; LC50 [17]: 56.8 µM; TGI [17]: 8.17 µM; growth at 10 µM [19]: -24.3%; GI50 [21]: 3.68 µM; LC50 [21]: 70.6 µM; TGI [21]: 19.4 µM
Cc1cc2c(cc1C)[n+](Cc1ccc3ccccc3c1)cn2Cc1ccc2ccccc2c1.[Br-]	< 500 µg/mL	0.662 µM	-64.3%	2 µM	-76.8%	-25.5%	1.42 µM	2.95 µM	-71.3%	-73%	1.14 µM	2.42 µM	1.25 µM	2.99 µM	0.587 µM	2.53 µM	-8.28%	3 µM	2 µM	2 µM	growth at 10 µM [14]: -71.8%; GI50 [15]: 1.03 µM; TGI [15]: 2.47 µM; GI50 [16]: 1.39 µM; TGI [16]: 3.42 µM; GI50 [17]: 0.872 µM; TGI [17]: 2.28 µM; growth at 10 µM [19]: -80.8%; GI50 [21]: 1.37 µM; TGI [21]: 2.88 µM
